Measured values gathered from unrelated publications.
Protocols differ between the studies behind these lines. Values after ≈ are worked out from the molar mass of the structure shown.
Organism: Nakaseomyces glabratus

| SMILES | assay | test system | conditions | measurement | result |
| --- | --- | --- | --- | --- | --- |
| CCCCCCOc1c(OC)cc(NC(C)CCCNC(=O)C(N)Cc2cnc[nH]2)c2nc(C(C)(C)C)ccc12 (stereo not shown) | microbial killing | ATCC90030 | – | MFC | 20 mg/L (≈ 36.2 µM) |
| Cc1cccc(-n2cc(Cn3c(C(=O)O)nc4ccccc4c3=O)nn2)c1 | microbial growth, broth dilution | ATCC90030 | 24 h | IC50 | 245 mg/L |
| CCCCCCCCCCN1CCN(CC(O)(Cn2cncn2)c2ccc(Cl)cc2Cl)CC1 (stereo not shown) | microbial growth, broth dilution | ATCC2001 | 48 h | MIC | 0.975 mg/L (≈ 1.96 µM) |
| OC(Cn1cncn1)(Cn1cncn1)c1ccc(F)cc1F | microbial growth, broth dilution | MY1381 | – | MIC50 | 4 mg/L (≈ 13.1 µM) |
| C[C@@H]1[C@H](O)[C@@H](C)/C=C/C=C/C=C/C=C/C=C/C=C/C=C/[C@H](O[C@@H]2O[C@H](C)[C@@H](O)[C@H](N)[C@@H]2O)C[C@@H]2O[C@](O)(C[C@@H](O)C[C@@H](O)[C@H](O)CC[C@@H](O)C[C@@H](O)CC(=O)O[C@H]1C)C[C@H](O)[C@H]2C(=O)O | microbial growth | ATCC90030 | – | IC50 | 0.39 µM |
| CCCCCN1CCN(CC(O)(Cn2cncn2)c2ccc(F)cc2F)CC1 (stereo not shown) | microbial growth, broth dilution | ATCC2001 | 48 h | MIC | > 31.3 mg/L |
| CCCCCCCOc1c(OC)cc(NC(C)CCCNC(=O)C(N)C(C)CC)c2nc(C(C)(C)C)ccc12 (stereo not shown) | microbial growth, broth dilution | ATCC90030 | – | MIC | 10 mg/L (≈ 18.4 µM) |
| COc1cccc(-n2cc(Cn3c(C(=O)O)nc4ccccc4c3=O)nn2)c1 | microbial growth, broth dilution | ATCC90030 | 24 h | IC50 | 453 mg/L |
| CCCCCCCCCCCCCN1CCNCC1 | microbial growth, broth dilution | ATCC2001 | 48 h | MIC | 0.48 mg/L (≈ 1.79 µM) |
| CCOC(=O)c1nc2ccccc2c(=O)n1Cc1cn(-c2cccc(OC)c2)nn1 | microbial growth, broth dilution | ATCC90030 | 24 h | IC50 | 417 mg/L |
| CCCCCCCCCCCCCN1CCN(CC(O)(Cn2cncn2)c2ccc(F)cc2F)CC1 (stereo not shown) | microbial growth, broth dilution | ATCC2001 | 48 h | MIC | 0.975 mg/L (≈ 1.93 µM) |
| CCCCCOc1c(OC)cc(NC(C)CCCNC(=O)C(N)CC(C)C)c2nc(C(C)(C)C)ccc12 (stereo not shown) | microbial growth | ATCC90030 | – | IC50 | 11.3 mg/L |
| O=C(O)c1nc2ccccc2c(=O)n1Cc1cn(-c2cccc(Cl)c2)nn1 | microbial growth, broth dilution | ATCC90030 | 24 h | IC50 | 278 mg/L |
| CCCCOc1c(OC)cc(NC(C)CCCN)c2nc(C(C)(C)C)cc(C)c12 (stereo not shown) | microbial killing | ATCC90030 | – | MFC | > 20 mg/L |
| CCCCCCCCN1CCN(CC(O)(Cn2cncn2)c2ccc(F)cc2F)CC1 (stereo not shown) | microbial growth, broth dilution | ATCC2001 | 48 h | MIC | 15.6 mg/L (≈ 35.8 µM) |
| CCOC(=O)c1nc2ccccc2c(=O)n1Cc1cn(-c2ccccc2C)nn1 | microbial growth, broth dilution | ATCC90030 | 24 h | IC50 | 351 mg/L |
| CCCCCOc1c(OC)cc(NC(C)CCCNC(=O)C(N)CCCNC(=N)N)c2nc(C(C)(C)C)ccc12 (stereo not shown) | microbial growth, broth dilution | ATCC90030 | – | MIC | 20 mg/L (≈ 35.9 µM) |
| CCOC(=O)c1nc2ccccc2c(=O)n1Cc1cn(-c2ccc(OC)cc2)nn1 | microbial growth, broth dilution | ATCC90030 | 24 h | IC50 | 118 mg/L |
| CCCCCCCCOc1c(OC)cc(NC(C)CCCN)c2nc(C(C)(C)C)ccc12 (stereo not shown) | microbial growth | ATCC90030 | – | IC50 | 6.19 mg/L |
